Consider 23 compounds from ChEMBL document CHEMBL3351371, “Design and synthesis of phenolic hydrazide hydrazones as potent poly(ADP-ribose) glycohydrolase (PARG) inhibitors” (Bioorg Med Chem Lett, 2014).

The structures appear in SMILES notation.

For the experiment, the target named is Poly(ADP-ribose) glycohydrolase (Rattus norvegicus, UniProt Q9QYM2). Put plainly: Inhibition of rat testis GST-tagged PARG catalytic activity after 30 mins using [32P]poly(ADP-ribose) by radioassay. In a few lines: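 Recombinant rat PARG (from testis cDNA) expressed in E. coli as GST fusion (GST-RPG, 136 kDa), 15 ng per reaction. Compound in DMSO added to 4 μM [32P]poly(ADP-ribose) in 20 mM potassium phosphate pH 7.5, 50 mM KCl, 10 mM 2-mercaptoethanol; 37 °C, 30 min; stopped with 1% SDS (final). PEI-cellulose TLC (0.1 M LiCl/3 M AcOH/3 M urea), imaging-plate radioactivity; activity from fraction of degradation products.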
Sequence of Poly(ADP-ribose) glycohydrolase (Q9QYM2 whole entry, the tested form may be a part): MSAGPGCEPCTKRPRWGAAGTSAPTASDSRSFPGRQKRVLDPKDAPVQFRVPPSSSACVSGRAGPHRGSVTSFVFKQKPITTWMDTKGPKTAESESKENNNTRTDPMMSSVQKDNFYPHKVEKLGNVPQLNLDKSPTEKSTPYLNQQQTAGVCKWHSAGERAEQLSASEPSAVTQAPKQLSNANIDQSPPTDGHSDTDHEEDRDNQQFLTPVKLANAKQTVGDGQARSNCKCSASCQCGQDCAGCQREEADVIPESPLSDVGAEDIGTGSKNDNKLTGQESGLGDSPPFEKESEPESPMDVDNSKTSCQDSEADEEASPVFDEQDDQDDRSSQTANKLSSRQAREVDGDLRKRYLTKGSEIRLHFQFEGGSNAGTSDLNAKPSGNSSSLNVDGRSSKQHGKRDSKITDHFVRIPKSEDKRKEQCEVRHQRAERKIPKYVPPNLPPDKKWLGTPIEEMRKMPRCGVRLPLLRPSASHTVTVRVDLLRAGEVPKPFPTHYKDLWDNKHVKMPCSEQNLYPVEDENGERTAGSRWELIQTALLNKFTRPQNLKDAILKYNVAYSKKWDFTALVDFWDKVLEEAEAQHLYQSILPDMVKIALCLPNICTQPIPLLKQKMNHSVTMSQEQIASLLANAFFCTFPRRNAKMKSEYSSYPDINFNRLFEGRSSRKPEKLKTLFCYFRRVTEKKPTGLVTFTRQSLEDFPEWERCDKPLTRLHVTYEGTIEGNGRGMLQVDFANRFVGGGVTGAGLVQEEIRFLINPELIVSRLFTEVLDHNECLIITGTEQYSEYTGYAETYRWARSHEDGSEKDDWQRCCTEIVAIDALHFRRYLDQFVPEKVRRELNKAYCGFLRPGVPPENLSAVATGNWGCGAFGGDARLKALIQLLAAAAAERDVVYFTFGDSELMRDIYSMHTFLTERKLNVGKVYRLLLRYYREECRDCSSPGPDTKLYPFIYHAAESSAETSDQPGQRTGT
Take `O=C(CCCC(=O)N/N=C/c1ccc(O)c(O)c1O)N/N=C/c1ccc(O)c(O)c1O`: the concentration for half-maximal inhibition (IC50) turned out to be 13.9 µM.
As for `O=C(N/N=C/c1cccc(O)c1O)c1ccc(C(=O)N/N=C/c2cccc(O)c2O)cc1`, the IC50 was over 75 µM.
In the case of `O=C(N/N=C/c1ccc(O)cc1O)c1ccc(C(=O)N/N=C/c2ccc(O)cc2O)cc1` it was over 75 µM.
In the case of `O=C(N/N=C/c1ccc(O)c(O)c1)c1ccc(C(=O)N/N=C/c2ccc(O)c(O)c2)cc1` it was over 75 µM; in that of `O=C(N/N=C/c1ccc(O)c(O)c1O)c1ccc(C(=O)N/N=C/c2ccc(O)c(O)c2O)cc1`, 1 µM; in that of `O=C(N/N=C/c1cc(O)c(O)c(O)c1)c1ccc(C(=O)N/N=C/c2cc(O)c(O)c(O)c2)cc1`, 2.1 µM.
With `O=C(N/N=C/c1c(O)cc(O)cc1O)c1ccc(C(=O)N/N=C/c2c(O)cc(O)cc2O)cc1` the figure was 9.9 µM; with `O=C(N/N=C/c1cccc(O)c1O)c1cccc(C(=O)N/N=C/c2cccc(O)c2O)c1`, 14.8 µM.
Turning to `O=C(N/N=C/c1ccc(O)cc1O)c1cccc(C(=O)N/N=C/c2ccc(O)cc2O)c1`, the IC50 was 40.1 µM.
`O=C(N/N=C/c1ccc(O)c(O)c1)c1cccc(C(=O)N/N=C/c2ccc(O)c(O)c2)c1` yielded an IC50 of 19.2 µM.
The compound `O=C(N/N=C/c1ccc(O)c(O)c1O)c1cccc(C(=O)N/N=C/c2ccc(O)c(O)c2O)c1` displayed an IC50 of 3.1 µM.
With `O=C(N/N=C/c1cc(O)c(O)c(O)c1)c1cccc(C(=O)N/N=C/c2cc(O)c(O)c(O)c2)c1` the figure was 3.2 µM; with `O=C(N/N=C/c1c(O)cc(O)cc1O)c1cccc(C(=O)N/N=C/c2c(O)cc(O)cc2O)c1`, 18.8 µM; with `O=C(N/N=C/c1ccc(O)c(O)c1O)C(=O)N/N=C/c1ccc(O)c(O)c1O`, 3.1 µM.
With `O=C(N/N=C/c1cc(O)c(O)c(O)c1)C(=O)N/N=C/c1cc(O)c(O)c(O)c1` the figure was 2.8 µM; with `O=C(CC(=O)N/N=C/c1ccc(O)c(O)c1O)N/N=C/c1ccc(O)c(O)c1O`, 1.6 µM.
For the compound `O=C(CC(=O)N/N=C/c1cc(O)c(O)c(O)c1)N/N=C/c1cc(O)c(O)c(O)c1`, the IC50 was found to be 15.4 µM.
In the case of `O=C(CCC(=O)N/N=C/c1ccc(O)c(O)c1O)N/N=C/c1ccc(O)c(O)c1O` it was 9.8 µM.
In the case of `O=C(CCC(=O)N/N=C/c1cc(O)c(O)c(O)c1)N/N=C/c1cc(O)c(O)c(O)c1` it was 8.2 µM.
With `O=C(CCCC(=O)N/N=C/c1cc(O)c(O)c(O)c1)N/N=C/c1cc(O)c(O)c(O)c1` the figure was 27.4 µM; with `O=C(O[C@H]1[C@H](O)[C@@H](CO)OC(O)[C@@H]1O)c1cc(O)c(O)c(O)c1` (stereo partly drawn), 0.95 µM.
`O=C(O)CCN1C(=O)/C(=C2\C(=O)c3cc(Br)ccc3N2Cc2c(Cl)cccc2Cl)SC1=S`: the IC50 was 2.9 µM.
As to `Nc1ncnc2c1ncn2[C@@H]1O[C@H](CO[P@](=O)(O)O[P@@](=O)(O)OC[C@H]2NC[C@H](O)[C@@H]2O)[C@@H](O)[C@H]1O` [ADENOSINE DIPHOSPHATE (HYDROXYMETHYL)PYRROLIDINEDIOL], it took 0.1 µM to reach half-maximal inhibition (IC50).

For orientation: IC50 means the midpoint of a concentration-inhibition curve.
